Shown are actives, neighbours in structure and some others; about 2.5% of the full set was active somewhere.
PglD inh: C. jejuni PglD acetyltransferase inhibitors, primary screen, biochemical, DTNB colorimetric, single point. UDP-N-acetylbacillosamine N-acetyltransferase PglD (Campylobacter jejuni). 0.098% of 360,000 active. purified PglD enzyme, DTNB colorimetric CoA detection. inhibition, % at 12.5 µM; in the data active = inhibition above about 16%, passing the limit was not always enough; inconclusive = no clear call, values can overlap the other calls
ERAP1 inh: human ERAP1 aminopeptidase inhibitors, primary screen, biochemical, single point, plate reader. AID 652197, 2013. recombinant ERAP1, Leu-AMC fluorescence, 60 min. 0.15% of 340,000 active. Endoplasmic reticulum aminopeptidase 1 (Homo sapiens), Q9NZ08. inhibition, % at 10.7 µM;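 active = mean replicate inhibition of at least 30%, or all replicates individually reaching that 30% level; inactive = mean below 30% and not every replicate reaching it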;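 also: 0% = neutral control wells and 100% = L-leucinethiol positive control wells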
E-sel inducer: E-selectin induction in HUVECs, primary screen, imaging, HUVEC, immunofluorescence imaging, single point; AID 686992, 2013; 0.37% of 260,000 active; normalized: neutral wells 0, TNF-alpha wells 100; P16581; activation, % at 7.58 µM;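 active = mean E-selectin-positive cell signal at least 10% of the positive control, reached in at least 60% of replicates, without over 20% cell loss; inconclusive = no rule given, readout overlaps actives, possibly toxicity-flagged; inactive = the rest, including those meeting only one limit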
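Assay system: HUVEC, human umbilical vein endothelial cells / Amount: 3,000 HUVEC/well / Controls: TNF-alpha positive control, DMSO neutral control / Compound dosing: single concentration / Medium: EGM-2 over gelatin coat / Evaluation: percent E-selectin-positive cells / Signal: immunofluorescence imaging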
SIRT5 block: SIRT5 desuccinylase inhibitors, primary screen, biochemical, fluorescence imaging, single point, set 5; NAD-dependent protein deacylase sirtuin-5, mitochondrial (Homo sapiens), Q9NXA8; Purified SirT5, succinyl-peptide AMC, trypsin-coupled fluorescence; inhibition, % at 15 µM; 1.1% of 330,000 active; in the data active = inhibition above about 15%; inconclusive = no clear call, values can overlap the other calls
Target sequence (Q9NXA8 whole entry, looked up): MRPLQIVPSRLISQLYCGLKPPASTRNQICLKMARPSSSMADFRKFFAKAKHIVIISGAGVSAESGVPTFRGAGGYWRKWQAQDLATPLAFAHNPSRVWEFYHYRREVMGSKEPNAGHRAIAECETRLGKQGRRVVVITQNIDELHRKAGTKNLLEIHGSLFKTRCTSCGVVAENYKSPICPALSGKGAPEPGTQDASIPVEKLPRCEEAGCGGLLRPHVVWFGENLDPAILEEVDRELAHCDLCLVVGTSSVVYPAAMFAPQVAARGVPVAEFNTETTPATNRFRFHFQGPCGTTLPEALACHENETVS
DENV2 CPE: inhibitors of DENV2 cytopathic effect, primary screen, cell-based, plate reader, single concentration | DENV2-infected cells, cytopathic effect rescue | CPE inhibition, % at 9.99 µM | 1.7% of 350,000 active; in the data active = CPE inhibition above about 20%, passing the limit was not always enough; inconclusive = no clear call, values can overlap the other calls; tested in BHK-21 cells;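 also: 0% = median of neutral control wells and 100% = median of positive control wells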
The depositor's hits bear a star; u = inconclusive; x = no result given; ! = not active in a repeat.

SMILES	PglD inh	ERAP1 inh	E-sel inducer	SIRT5 block	DENV2 CPE
CO[C@H]1CN(C)C(=O)c2cc(NC(=O)C3CC3)ccc2OC[C@@H](C)N(C(=O)NC(C)C)C[C@@H]1C	x	x	0	x	x
C[C@@H]1CN([C@@H](C)CO)C(=O)c2cc(Br)cnc2O[C@@H]1CN(C)Cc1ccncc1	-1	-2	-1	-5	-4
O=C(c1ccccc1)N1C[C@H]2[C@@H](c3ccccc31)[C@@H](CO)N2C(=O)CN1CCOCC1	-4	-3	0	2	2
COc1ccc(/C=C2\SC(=O)N(CCCC(=O)Nc3ccc(C(=O)O)cc3)C2=O)cc1	2	0	0	x	97*
CN(CC(=O)Nc1ccccc1Cl)C(=O)COC(=O)c1ccc(=O)n(Cc2ccccc2)n1	2	2	x	-5	7
COCCNC(=O)/C(C#N)=C/c1cc(C)n(C2CCCCC2)c1C	x	7	x	16*	u
C[C@@H]1CN([C@@H](C)CO)C(=O)c2cc(C#CC3CCCC3)cnc2O[C@H]1CN(C)C(=O)C1CC1	-2	-1	0	0	28*
C[C@H](O)C#Cc1ccc2c(c1)O[C@H](CN(C)C(=O)CN(C)C)[C@H](C)CN([C@H](C)CO)S2(=O)=O	x	-2	0	6	42*
CO[C@@H]1CN(C)C(=O)c2cc(NC(=O)C3CCCC3)ccc2OC[C@H](C)N(CC2CC2)C[C@@H]1C	2	2	0	-3	3
COc1ccc(Cl)cc1N(C(=O)c1ccco1)C(C(=O)NC1CCCC1)c1ccco1 (stereo not drawn)	x	1	x	-2	75*
C[C@@H]1CCCCO[C@H](CN(C)S(=O)(=O)c2ccc(Cl)cc2)[C@H](C)CN([C@@H](C)CO)C(=O)c2cc(NS(=O)(=O)c3ccc(F)cc3)ccc2O1	4	6	x	22*	-11
CN1CCN(C(=O)C[C@H]2C[C@H]3c4cc(NC(=O)Nc5ccc(F)cc5)ccc4O[C@H]3[C@@H](CO)O2)CC1	-3	-2	-1	9	u
CC(C)(CO)CNC(=O)CCc1nnc(Cc2ccc(-c3ccccc3)cc2)o1	x	5	x	26*	2
COc1ccc(-c2cc3nc(NCCCN(C)C)n(C)c(=O)c3s2)c(C)c1	0	3	0	-6	-2
O=C(O)c1ccc(/C=C2/SC(=S)N(Cc3ccccc3)C2=O)cc1	2	0	0	-1	-5
C[C@H]1CN([C@@H](C)CO)C(=O)c2cccc(NC(=O)C3CCOCC3)c2O[C@@H]1CN(C)C(=O)Nc1ccc2c(c1)OCO2	x	x	0	x	x
Cc1ccc(CC(NC(=O)c2ccc(C)cc2)C(=O)O)cc1 (stereo not drawn)	2	-1	0	-2	-2
CCc1ccc2c(F)cccc2n1	-5	-1	0	-1	60*
CCN1[C@H](C(=O)NCCCN(C)C)[C@@H](CO)[C@@H]2Cn3c(ccc(-c4cccc(F)c4)c3=O)[C@@H]21	x	-1	0	-1	80*
Cc1ccc(OCc2nc(-c3ccccn3)no2)c(Br)c1	-5	x	x	x	x
COc1ccc2c3c(n(C)c2c1)[C@H](CO)NCC31CN(Cc2ccccc2F)C1	x	x	0	x	1

Screening data as filed in PubChem BioAssay.
